In data set [1] the test system is Rattus norvegicus. Briefly: Reduction in circulating lymphocytes in Lewis rat at 1 mg/kg, po after 24 hrs. Format: functional. The method, boiled down:
(§1)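 Healthy Lewis rats dosed orally with test article as solution or suspension in vehicle, or vehicle alone. Blood drawn at 4 h and 24 h. Circulating lymphocyte percentage measured by hematology analyzer, expressed as reduction versus the vehicle group. Group average, n = 3–4.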

Another data set relates to Plasma. As to the kind of experiment: Ratio of plasma concentration Lewis rat at 1 mg/kg, po after 4 hrs to plasma concentration Lewis rat at 1 mg/kg, po after 24 hrs. Format: ADME, organism-based. The note with it: in vivo. The essentials: (§2)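 Lewis rats given 1.0 mg/kg orally as solution or suspension in vehicle. Plasma drug concentration measured in blood drawn at 4 h and 24 h; 4 h/24 h ratio taken from these values.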

Data set [2] in a line: Plasma concentration Lewis rat at 1 mg/kg, po after 24 hrs. Format: ADME, organism-based. The essentials: as §2
Data set [3] is described as follows: Plasma concentration Lewis rat at 1 mg/kg, po after 4 hrs. It counts as ADME, organism-based. The method, boiled down:
as §2

Data set [4] relates to Rattus norvegicus. Briefly: Reduction in circulating lymphocytes in Lewis rat at 1 mg/kg, po after 4 hrs. Format: functional. The method, boiled down: as §1
Data set [5] can be described thus: Selectivity index, ratio of EC50 for agonist activity at human S1P3 receptor expressed in EDG3-Ga15-bla HEK293T cell membranes to EC50 for agonist activity at human S1P1 receptor expressed in CHO cell membranes. Format: cell-based. The essentials: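 S1P3/S1P1 ratio of GTPγ[35S] EC50s. Membranes from EDG3-Ga15-bla HEK293T (S1P3) or S1P1/CHO cells, […], 0.2 nM final [35S]GTP. HEPES pH 7.5 buffer with MgCl2, NaCl, EGTA, DTT, GDP, BSA and saponin. 45 min at room temperature, filtration read-out. Each EC50 taken at 50% of the compound's own Ymax.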

Data set [6] deals with Sphingosine 1-phosphate receptor 3 (Homo sapiens, UniProt Q99500). Briefly: Agonist activity at human S1P3 receptor expressed in EDG3-Ga15-bla HEK293T cell membranes assessed as stimulation of [35S]GTPgamma binding incubated for 45 mins by liquid scintillation counting method. More on the design: species or system HEK-293T. The essentials: (§3)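 Membranes from S1P1/CHO cells (S1P1) or EDG3-Ga15-bla HEK293T cells (S1P3), final protein […], with 3-fold compound dilutions. Buffer: 20 mM HEPES pH 7.5, 10 mM MgCl2, 150 mM NaCl, 1 mM EGTA, 1 mM DTT, GDP, 0.1% fatty acid free BSA, saponin. [35S]GTP 0.2 nM final. Room temperature, 45 min. Filtered, washed with water, dried 60 °C. EC50 taken at 50% of each compound's Ymax.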
Sequence of Sphingosine 1-phosphate receptor 3 (Q99500 whole entry): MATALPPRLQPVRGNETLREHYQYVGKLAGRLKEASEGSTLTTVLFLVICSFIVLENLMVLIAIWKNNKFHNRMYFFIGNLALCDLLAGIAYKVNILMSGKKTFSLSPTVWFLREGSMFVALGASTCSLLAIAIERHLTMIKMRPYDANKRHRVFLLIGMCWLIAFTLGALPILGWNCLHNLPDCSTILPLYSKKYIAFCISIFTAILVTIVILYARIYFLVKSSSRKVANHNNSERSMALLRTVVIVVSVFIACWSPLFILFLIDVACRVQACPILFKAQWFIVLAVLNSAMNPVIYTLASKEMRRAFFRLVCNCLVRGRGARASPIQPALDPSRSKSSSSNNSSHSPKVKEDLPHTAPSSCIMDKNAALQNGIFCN

Data set [7] has as its target Sphingosine 1-phosphate receptor 1 (Homo sapiens, UniProt P21453). Briefly: Agonist activity at human S1P1 receptor expressed in CHO cell membranes assessed as stimulation of [35S]GTPgamma binding incubated for 45 mins by liquid scintillation counting method. The essentials:
as §3

Sequence of Sphingosine 1-phosphate receptor 1 (P21453 whole entry): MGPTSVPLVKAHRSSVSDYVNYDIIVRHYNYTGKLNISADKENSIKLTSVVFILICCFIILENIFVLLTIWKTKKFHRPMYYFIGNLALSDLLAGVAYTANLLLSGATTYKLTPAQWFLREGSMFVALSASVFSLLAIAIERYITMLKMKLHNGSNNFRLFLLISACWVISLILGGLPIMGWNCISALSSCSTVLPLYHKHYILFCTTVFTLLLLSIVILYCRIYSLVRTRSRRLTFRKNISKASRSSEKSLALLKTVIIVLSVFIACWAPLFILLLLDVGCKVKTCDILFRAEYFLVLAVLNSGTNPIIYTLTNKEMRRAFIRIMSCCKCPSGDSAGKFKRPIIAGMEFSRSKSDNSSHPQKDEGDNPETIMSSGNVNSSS

Usually inhibition in vivo stands for the percentage by which the read-out fell short of the control. Regarding `CCCc1c(-c2nc(-c3ccc(CN4CC(C(=O)O)C4)cc3)no2)noc1-c1ccccn1`, the inhibition in vivo at 1 mg/kg came to 53% with Rattus norvegicus [1] and 81% in the data set on Rattus norvegicus [4]. In addition, in the data set with Plasma, the Ratio came to 30. In data set [2], this compound gave a concentration at 24 h of 9.9 nM. Also, the concentration at 4 h in data set [3] amounted to 292 nM. Further, the Ratio EC50 in data set [5] stood at 2500.

In general, EC50 refers to the concentration needed to bring the measured effect to its halfway point. Turning to `CC(C)c1c(-c2nc(-c3ccc(CN4CC(C(=O)O)C4)cc3)no2)noc1-c1ccccn1`, the figures for the inhibition in vivo at 1 mg/kg in the data set on Rattus norvegicus [1] and in the data set with Rattus norvegicus [4] were 64% and 84%, respectively. Besides, in the data set with Plasma, the Ratio was found to be 22. For the same compound, the concentration at 24 h in data set [2] is 31 nM. For the same compound, the concentration at 4 h in data set [3] came to 686 nM. Moreover, the 50% effective concentration (EC50) in data set [6] came to 8200 nM. Further, the Ratio EC50 in data set [5] is 8200.

In the case of `CCc1c(-c2nc(-c3ccc(CN4CC(C(=O)O)C4)cc3)no2)noc1-c1ccccn1`, the inhibition in vivo at 1 mg/kg in the data set with Rattus norvegicus [1] was 58%; in the data set on Rattus norvegicus [4] it was 84%. Also, the Ratio in the data set on Plasma is reported as 15. This compound also showed a concentration at 24 h in data set [2] of 64 nM. Besides, the concentration at 4 h in data set [3] is 972 nM. The EC50 in data set [7] was 3.4 nM. Moreover, the Ratio EC50 in data set [5] stood at 550.

With `CCCc1c(-c2ccccn2)noc1-c1nc(-c2ccc(CN3CC(C(=O)O)C3)cc2)no1`, the inhibition in vivo at 1 mg/kg in the data set with Rattus norvegicus [1] worked out at 85%; with Rattus norvegicus [4], 82%. Further, in the data set with Plasma, the Ratio is on record as 12. Further, the concentration at 24 h in data set [2] came to 26 nM. Besides, the concentration at 4 h in data set [3] was found to be 318 nM. Further, the values for the EC50 in data set [6] and in data set [7] were 630 nM and 0.21 nM, respectively. The Ratio EC50 in data set [5] was found to be 3000.

Consider `O=C(O)C1CN(Cc2ccc(-c3noc(-c4onc(-c5ccccc5)c4C(F)(F)F)n3)cc2)C1`, for which the results for the inhibition in vivo at 1 mg/kg in the data set with Rattus norvegicus [1] and with Rattus norvegicus [4] were 91% and 78%, respectively. Moreover, in the data set with Plasma, the Ratio is given as 3. Further, the concentration at 4 h in data set [3] amounted to 2130 nM.

For the origin of these results see ChEMBL document CHEMBL3792331, “Identification and synthesis of potent and selective pyridyl-isoxazole based agonists of sphingosine-1-phosphate 1 (S1P1)” (Bioorg Med Chem Lett, 2016).
